Measurements: ChEMBL document CHEMBL1156240, “Papyriferic acid derivatives as reversal agents of multidrug resistance in cancer cells” (Bioorg Med Chem, 2010)

Columns and labels:
[1] = tested on: KB; experiment: Cytotoxicity against human KB cells after 48 hrs by MTT assay; assay type: functional, cell-based
[2] = Cytotoxicity against human multidrug-resistant KB-C2 cells after 48 hrs by MTT assay; assay type: functional, cell-based; conditions: KB-C2, 48 h
How it was run: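 Seeded 5 × 10³ cells/well, preincubated 24 h, then compounds at 2, 10, 50, 100 µg/mL in medium (0.5% DMSO final) for 48 h. MTT 0.5 mg/mL for 4 h, formazan dissolved in DMSO, OD 540 nm; IC50 relative to vehicle controls.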

Row | Structure (SMILES) | IC50 [1] [µM] | IC50 [2] [µM]
1 | CCCNC(=O)CC(=O)O[C@@H]1CC[C@]2(C)[C@H]3C[C@@H](OC(C)=O)[C@@H]4[C@@H]([C@]5(C)CC[C@H](C(C)(C)O)O5)CC[C@@]4(C)[C@]3(C)CC[C@H]2C1(C)C | 46.1 | 40.8
2 | CC(=O)O[C@@H]1C[C@@H]2[C@@]3(C)CC[C@@H](OC(=O)CC(=O)OCc4ccccc4)C(C)(C)[C@@H]3CC[C@@]2(C)[C@]2(C)CC[C@H]([C@]3(C)CC[C@H](C(C)(C)O)O3)[C@@H]12 | 43.7 | > 100
3 | CCCCOC(=O)CC(=O)O[C@@H]1CC[C@]2(C)[C@H]3C[C@@H](OC(C)=O)[C@@H]4[C@@H]([C@]5(C)CC[C@H](C(C)(C)O)O5)CC[C@@]4(C)[C@]3(C)CC[C@H]2C1(C)C | 40.8 | > 100
4 | CC(=O)O[C@@H]1C[C@@H]2[C@@]3(C)CC[C@@H](OC(=O)CC(=O)NCc4ccccc4)C(C)(C)[C@@H]3CC[C@@]2(C)[C@]2(C)CC[C@H]([C@]3(C)CC[C@H](C(C)(C)OC(=O)C(=O)NCc4ccccc4)O3)[C@@H]12 | > 100 | > 100
5 | CC(=O)O[C@@H]1C[C@@H]2[C@@]3(C)CC[C@@H](OC(=O)CC(=O)OCC(C)C)C(C)(C)[C@@H]3CC[C@@]2(C)[C@]2(C)CC[C@H]([C@]3(C)CC[C@H](C(C)(C)O)O3)[C@@H]12 | 33.3 | > 100
6 | CCCCCCOC(=O)CC(=O)O[C@@H]1CC[C@]2(C)[C@H]3C[C@@H](OC(C)=O)[C@@H]4[C@@H]([C@]5(C)CC[C@H](C(C)(C)O)O5)CC[C@@]4(C)[C@]3(C)CC[C@H]2C1(C)C | 70.7 | > 100
7 | CCCCCNC(=O)CC(=O)O[C@@H]1CC[C@]2(C)[C@H]3C[C@@H](OC(C)=O)[C@@H]4[C@@H]([C@]5(C)CC[C@H](C(C)(C)OC(=O)C(=O)NCCCCC)O5)CC[C@@]4(C)[C@]3(C)CC[C@H]2C1(C)C | > 100 | > 100
8 | CC(=O)O[C@@H]1C[C@@H]2[C@@]3(C)CC[C@@H](OC(=O)CC(=O)OC(C)(C)C)C(C)(C)[C@@H]3CC[C@@]2(C)[C@]2(C)CC[C@H]([C@]3(C)CC[C@H](C(C)(C)O)O3)[C@@H]12 | 31.5 | > 100
9 | COc1ccc(CCN(C)CCCC(C#N)(c2ccc(OC)c(OC)c2)C(C)C)cc1OC (configuration not stated) |  | > 100
10 | CCCCCCCCOC(=O)CC(=O)O[C@@H]1CC[C@]2(C)[C@H]3C[C@@H](OC(C)=O)[C@@H]4[C@@H]([C@]5(C)CC[C@H](C(C)(C)O)O5)CC[C@@]4(C)[C@]3(C)CC[C@H]2C1(C)C | > 100 | > 100
11 | CC(=O)O[C@@H]1C[C@@H]2[C@@]3(C)CC[C@@H](OC(=O)CC(=O)Nc4ccccc4)C(C)(C)[C@@H]3CC[C@@]2(C)[C@]2(C)CC[C@H]([C@]3(C)CC[C@H](C(C)(C)OC(=O)C(=O)Nc4ccccc4)O3)[C@@H]12 | > 100 | > 100
12 | CCCOC(=O)CC(=O)O[C@@H]1CC[C@]2(C)[C@H]3CC[C@@H]4[C@@H]([C@]5(C)CC[C@H](C(C)(C)O)O5)CC[C@@]4(C)[C@]3(C)CC[C@H]2C1(C)C | 60.3 | > 100
13 | CCCCCCOC(=O)CC(=O)O[C@@H]1CC[C@]2(C)[C@H]3CC[C@@H]4[C@@H]([C@]5(C)CC[C@H](C(C)(C)O)O5)CC[C@@]4(C)[C@]3(C)CC[C@H]2C1(C)C | > 100 | > 100
14 | CCCCCCCCCNC(=O)CC(=O)O[C@@H]1CC[C@]2(C)[C@H]3C[C@@H](OC(C)=O)[C@@H]4[C@@H]([C@]5(C)CC[C@H](C(C)(C)O)O5)CC[C@@]4(C)[C@]3(C)CC[C@H]2C1(C)C | 42.8 | > 100
15 | CCCCCCCOC(=O)CC(=O)O[C@@H]1CC[C@]2(C)[C@H]3CC[C@@H]4[C@@H]([C@]5(C)CC[C@H](C(C)(C)O)O5)CC[C@@]4(C)[C@]3(C)CC[C@H]2C1(C)C | > 100 | > 100
16 | CCCCCCCCCNC(=O)CC(=O)O[C@@H]1CC[C@]2(C)[C@H]3C[C@@H](OC(C)=O)[C@@H]4[C@@H]([C@]5(C)CC[C@H](C(C)(C)OC(=O)C(=O)NCCCCCCCCC)O5)CC[C@@]4(C)[C@]3(C)CC[C@H]2C1(C)C | > 100 | > 100
17 | CCCCCOC(=O)CC(=O)O[C@@H]1CC[C@]2(C)[C@H]3CC[C@@H]4[C@@H]([C@]5(C)CC[C@H](C(C)(C)O)O5)CC[C@@]4(C)[C@]3(C)CC[C@H]2C1(C)C | > 100 | > 100
18 | CCCOC(=O)CC(=O)O[C@@H]1CC[C@]2(C)[C@H]3C[C@@H](OC(C)=O)[C@@H]4[C@@H]([C@]5(C)CC[C@H](C(C)(C)O)O5)CC[C@@]4(C)[C@]3(C)CC[C@H]2C1(C)C | 27.8 | 67.8
19 | CCCCOC(=O)CC(=O)O[C@@H]1CC[C@]2(C)[C@H]3CC[C@@H]4[C@@H]([C@]5(C)CC[C@H](C(C)(C)O)O5)CC[C@@]4(C)[C@]3(C)CC[C@H]2C1(C)C | > 100 | > 100

Row | Structure (SMILES) | IC50 [1] [µM] | IC50 [2] [µM]
20 | COc1ccc(OC)c(NC(=O)CC(=O)O[C@@H]2CC[C@]3(C)[C@H]4C[C@@H](OC(C)=O)[C@@H]5[C@@H]([C@]6(C)CC[C@H](C(C)(C)OC(=O)C(=O)Nc7cc(OC)ccc7OC)O6)CC[C@@]5(C)[C@]4(C)CC[C@H]3C2(C)C)c1 | > 100 | > 100
21 | CC(C)OC(=O)CC(=O)O[C@@H]1CC[C@]2(C)[C@H]3CC[C@@H]4[C@@H]([C@]5(C)CC[C@H](C(C)(C)O)O5)CC[C@@]4(C)[C@]3(C)CC[C@H]2C1(C)C | > 100 | > 100
22 | CCCCCNC(=O)CC(=O)O[C@@H]1CC[C@]2(C)[C@H]3C[C@@H](OC(C)=O)[C@@H]4[C@@H]([C@]5(C)CC[C@H](C(C)(C)O)O5)CC[C@@]4(C)[C@]3(C)CC[C@H]2C1(C)C | 38.3 | 38.3
23 | CCCCCCCOC(=O)CC(=O)O[C@@H]1CC[C@]2(C)[C@H]3C[C@@H](OC(C)=O)[C@@H]4[C@@H]([C@]5(C)CC[C@H](C(C)(C)O)O5)CC[C@@]4(C)[C@]3(C)CC[C@H]2C1(C)C | > 100 | > 100
24 | CCCCCOC(=O)CC(=O)O[C@@H]1CC[C@]2(C)[C@H]3C[C@@H](OC(C)=O)[C@@H]4[C@@H]([C@]5(C)CC[C@H](C(C)(C)O)O5)CC[C@@]4(C)[C@]3(C)CC[C@H]2C1(C)C | 45.4 | > 100
25 | CC(=O)O[C@@H]1C[C@@H]2[C@@]3(C)CC[C@@H](OC(=O)CC(=O)Nc4ccccc4)C(C)(C)[C@@H]3CC[C@@]2(C)[C@]2(C)CC[C@H]([C@]3(C)CC[C@H](C(C)(C)O)O3)[C@@H]12 | 28.3 | 26.2
26 | COc1ccc(OC)c(NC(=O)CC(=O)O[C@@H]2CC[C@]3(C)[C@H]4C[C@@H](OC(C)=O)[C@@H]5[C@@H]([C@]6(C)CC[C@H](C(C)(C)O)O6)CC[C@@]5(C)[C@]4(C)CC[C@H]3C2(C)C)c1 | > 100 | > 100
27 | C=CCOC(=O)CC(=O)O[C@@H]1CC[C@]2(C)[C@H]3C[C@@H](OC(C)=O)[C@@H]4[C@@H]([C@]5(C)CC[C@H](C(C)(C)O)O5)CC[C@@]4(C)[C@]3(C)CC[C@H]2C1(C)C | 34.8 | 48.3
28 | CC(C)COC(=O)CC(=O)O[C@@H]1CC[C@]2(C)[C@H]3CC[C@@H]4[C@@H]([C@]5(C)CC[C@H](C(C)(C)O)O5)CC[C@@]4(C)[C@]3(C)CC[C@H]2C1(C)C | 97 | > 100
29 | CCCCCCCCOC(=O)CC(=O)O[C@@H]1CC[C@]2(C)[C@H]3CC[C@@H]4[C@@H]([C@]5(C)CC[C@H](C(C)(C)O)O5)CC[C@@]4(C)[C@]3(C)CC[C@H]2C1(C)C | > 100 | > 100
30 | CC(=O)O[C@@H]1C[C@@H]2[C@@]3(C)CC[C@@H](OC(=O)CC(=O)NC(C)(C)C)C(C)(C)[C@@H]3CC[C@@]2(C)[C@]2(C)CC[C@H]([C@]3(C)CC[C@H](C(C)(C)OC(=O)C(=O)NC(C)(C)C)O3)[C@@H]12 | > 100 | > 100
31 | CC(=O)O[C@@H]1C[C@@H]2[C@@]3(C)CC[C@@H](OC(=O)CC(=O)OC(C)C)C(C)(C)[C@@H]3CC[C@@]2(C)[C@]2(C)CC[C@H]([C@]3(C)CC[C@H](C(C)(C)O)O3)[C@@H]12 | 74.6 | > 100
32 | CCOC(=O)CC(=O)O[C@@H]1CC[C@]2(C)[C@H]3C[C@@H](OC(C)=O)[C@@H]4[C@@H]([C@]5(C)CC[C@H](C(C)(C)O)O5)CC[C@@]4(C)[C@]3(C)CC[C@H]2C1(C)C | 39.1 | 64.3
33 | CCOC(=O)CC(=O)O[C@@H]1CC[C@]2(C)[C@H]3CC[C@@H]4[C@@H]([C@]5(C)CC[C@H](C(C)(C)O)O5)CC[C@@]4(C)[C@]3(C)CC[C@H]2C1(C)C | > 100 | > 100
34 | CCCCNC(=O)CC(=O)O[C@@H]1CC[C@]2(C)[C@H]3C[C@@H](OC(C)=O)[C@@H]4[C@@H]([C@]5(C)CC[C@H](C(C)(C)O)O5)CC[C@@]4(C)[C@]3(C)CC[C@H]2C1(C)C | 24.9 | 24.4
35 | COc1cccc2c1C(=O)c1c(O)c3c(c(O)c1C2=O)C[C@@](O)(C(C)=O)C[C@@H]3O[C@H]1C[C@H](N)[C@H](O)[C@H](C)O1 [DAUNORUBICIN] | 0.64 | 16.2
36 | CC(=O)O[C@@H]1C[C@@H]2[C@@]3(C)CC[C@@H](OC(=O)CC(=O)NCc4ccccc4)C(C)(C)[C@@H]3CC[C@@]2(C)[C@]2(C)CC[C@H]([C@]3(C)CC[C@H](C(C)(C)O)O3)[C@@H]12 | 31.9 | 33.2
37 | COc1cc2c(c(OC)c1OC)-c1ccc(OC)c(=O)cc1[C@@H](NC(C)=O)CC2 [COLCHICINE] |  | 10.9
